The values below come from ChEMBL document CHEMBL2424622, “Development of amino-pyrimidine inhibitors of c-Jun N-terminal kinase (JNK): kinase profiling guided optimization of a 1,2,3-benzotriazole lead” (Bioorg Med Chem Lett, 2013).

Experiment [1] addresses Mitogen-activated protein kinase 11 (Homo sapiens, UniProt Q15759). As to the kind of experiment: Competitive binding affinity to p38-beta (unknown origin) at 10 uM in presence of ATP relative to control. The method in brief: (§1)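 In vitro ATP-site competition binding assay across a diverse panel of 128 kinases, with compound tested at a single concentration. Kinase selectivity scores (S15) were calculated from the panel profiles.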

Experiment [2] concerns the target Platelet-derived growth factor receptor beta (Homo sapiens, UniProt P09619). As to the kind of experiment: Competitive binding affinity to PDGFRB (unknown origin) at 10 uM in presence of ATP relative to control. The method in brief:
(§2)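 In vitro ATP-site competition binding assay across a diverse panel of 128 kinases, with each compound tested at a single concentration. Kinase binding is expressed relative to control.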

The target in experiment [3] is STE20-like serine/threonine-protein kinase (Homo sapiens) (UniProt Q9H2G2). As to the kind of experiment: Competitive binding affinity to SLK (unknown origin) at 10 uM in presence of ATP relative to control. The method in brief: as §1
STE20-like serine/threonine-protein kinase (Homo sapiens), sequence (Q9H2G2 whole entry, looked up): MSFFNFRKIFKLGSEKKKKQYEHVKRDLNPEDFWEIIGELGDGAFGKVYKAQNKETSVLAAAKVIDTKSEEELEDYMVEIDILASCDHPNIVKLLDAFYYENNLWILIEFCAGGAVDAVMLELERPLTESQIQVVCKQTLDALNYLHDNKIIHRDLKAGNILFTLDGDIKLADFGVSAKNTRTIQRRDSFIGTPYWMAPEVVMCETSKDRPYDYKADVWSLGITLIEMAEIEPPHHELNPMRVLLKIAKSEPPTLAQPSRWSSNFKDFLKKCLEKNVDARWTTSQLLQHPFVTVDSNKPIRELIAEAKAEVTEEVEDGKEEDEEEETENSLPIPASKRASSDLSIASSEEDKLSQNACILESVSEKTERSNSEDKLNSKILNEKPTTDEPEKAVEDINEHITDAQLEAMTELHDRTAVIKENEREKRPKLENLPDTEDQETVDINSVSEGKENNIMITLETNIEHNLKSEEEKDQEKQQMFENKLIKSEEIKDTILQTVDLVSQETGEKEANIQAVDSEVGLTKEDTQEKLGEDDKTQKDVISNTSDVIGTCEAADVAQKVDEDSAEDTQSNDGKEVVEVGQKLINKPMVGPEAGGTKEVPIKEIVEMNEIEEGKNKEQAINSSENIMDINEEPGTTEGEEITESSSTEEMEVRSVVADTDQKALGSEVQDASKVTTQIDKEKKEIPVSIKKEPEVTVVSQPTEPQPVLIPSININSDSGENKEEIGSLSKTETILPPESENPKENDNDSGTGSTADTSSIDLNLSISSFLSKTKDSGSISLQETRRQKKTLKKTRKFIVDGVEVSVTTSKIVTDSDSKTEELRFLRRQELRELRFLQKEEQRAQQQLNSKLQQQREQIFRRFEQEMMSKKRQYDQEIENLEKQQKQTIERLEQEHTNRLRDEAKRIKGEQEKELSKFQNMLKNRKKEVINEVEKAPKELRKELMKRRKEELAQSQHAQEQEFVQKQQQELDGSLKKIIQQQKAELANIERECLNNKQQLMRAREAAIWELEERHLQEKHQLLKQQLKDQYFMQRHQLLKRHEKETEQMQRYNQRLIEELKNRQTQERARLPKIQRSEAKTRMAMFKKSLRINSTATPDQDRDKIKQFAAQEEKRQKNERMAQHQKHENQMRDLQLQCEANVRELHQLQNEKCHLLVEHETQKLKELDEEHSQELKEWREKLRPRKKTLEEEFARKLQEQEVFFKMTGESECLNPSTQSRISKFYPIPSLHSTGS
The target of experiment [4] is c-Jun N-terminal kinase, JNK (Homo sapiens, UniProt P45983+P53779+P45984). As to the kind of experiment: Inhibition of JNK in human SW1353 cells assessed as inhibition of TNFalpha-induced c-Jun phosphorylation incubated for 30 mins prior to TNFalpha induction measured after 20 mins. The class given is cell-based. The method in brief:
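SW1353 cells were stimulated with TNFa, and the read-out was inhibition of phosphorylation of the downstream substrate c-Jun. Values are the mean of at least three experiments.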

Experiment [5] concerns the target Dual specificity protein kinase CLK4 (Homo sapiens) (UniProt Q9HAZ1). As to the kind of experiment: Competitive binding affinity to CLK4 (unknown origin) at 10 uM in presence of ATP relative to control.
In experiment [6] the target is T1, Aurora kinase A (Homo sapiens) (UniProt O14965).
T1 sequence (whole entry): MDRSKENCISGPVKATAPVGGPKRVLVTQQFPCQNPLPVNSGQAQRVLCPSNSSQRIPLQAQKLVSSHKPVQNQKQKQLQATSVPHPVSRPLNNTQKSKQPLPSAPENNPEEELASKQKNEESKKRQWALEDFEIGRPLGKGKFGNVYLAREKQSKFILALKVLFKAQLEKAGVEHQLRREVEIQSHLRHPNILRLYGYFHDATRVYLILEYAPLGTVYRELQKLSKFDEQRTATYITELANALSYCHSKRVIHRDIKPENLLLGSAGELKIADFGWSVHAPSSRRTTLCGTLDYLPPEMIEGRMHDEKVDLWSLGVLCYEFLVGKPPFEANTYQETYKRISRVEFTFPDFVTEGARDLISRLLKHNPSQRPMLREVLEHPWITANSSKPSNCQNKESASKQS
As to the kind of experiment: Competitive binding affinity to AURKA (unknown origin) at 10 uM in presence of ATP relative to control.

Experiment [7] concerns the target T2, Phosphorylase b kinase gamma catalytic chain, liver/testis isoform (Homo sapiens) (UniProt P15735).
T2 sequence (whole entry): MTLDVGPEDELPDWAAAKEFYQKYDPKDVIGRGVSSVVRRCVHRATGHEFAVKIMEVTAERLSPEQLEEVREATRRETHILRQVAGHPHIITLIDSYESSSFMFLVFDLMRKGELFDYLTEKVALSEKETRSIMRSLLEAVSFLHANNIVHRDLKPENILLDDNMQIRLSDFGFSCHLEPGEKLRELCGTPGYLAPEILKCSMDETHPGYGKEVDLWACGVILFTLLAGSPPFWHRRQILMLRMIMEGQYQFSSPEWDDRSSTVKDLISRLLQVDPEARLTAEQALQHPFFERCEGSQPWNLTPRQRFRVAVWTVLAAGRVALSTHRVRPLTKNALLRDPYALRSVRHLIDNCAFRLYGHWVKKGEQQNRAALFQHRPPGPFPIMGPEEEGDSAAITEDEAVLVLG
As to the kind of experiment: Competitive binding affinity to PHKG2 (unknown origin) at 10 uM in presence of ATP relative to control. The method in brief:
as §1

The target of experiment [8] is Mitogen-activated protein kinase 14 (Homo sapiens, UniProt Q16539). The experiment is described as follows: Competitive binding affinity to p38-alpha (unknown origin) at 10 uM in presence of ATP relative to control. The method in brief: as §1
Mitogen-activated protein kinase 14, sequence (Q16539 whole entry): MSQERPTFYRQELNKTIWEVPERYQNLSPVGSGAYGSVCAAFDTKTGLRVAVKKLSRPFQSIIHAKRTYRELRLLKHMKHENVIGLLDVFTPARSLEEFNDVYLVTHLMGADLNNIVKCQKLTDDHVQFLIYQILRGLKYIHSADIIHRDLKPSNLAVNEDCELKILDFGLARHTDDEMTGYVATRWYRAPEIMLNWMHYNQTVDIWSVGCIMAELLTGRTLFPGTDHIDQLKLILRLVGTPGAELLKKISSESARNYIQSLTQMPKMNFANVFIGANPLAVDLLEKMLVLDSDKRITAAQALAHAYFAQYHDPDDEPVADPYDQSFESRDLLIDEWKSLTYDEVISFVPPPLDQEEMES
Experiment [9] addresses Tyrosine-protein kinase Yes (Homo sapiens) (UniProt P07947). The experiment is described as follows: Competitive binding affinity to YES (unknown origin) at 10 uM in presence of ATP relative to control. The method in brief:
as §1

For experiment [10], the target named is Receptor tyrosine-protein kinase erbB-2 (Homo sapiens) (UniProt P04626). As to the kind of experiment: Competitive binding affinity to ERBB2 (unknown origin) at 10 uM in presence of ATP relative to control. The method in brief:
(§3)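 In vitro ATP-site competition binding assay, part of profiling against a diverse panel of 128 kinases. Each compound was tested at a single concentration of 10 µM. Kinome selectivity was summarized as S15 selectivity scores.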

For experiment [11], the target named is Mitogen-activated protein kinase 10 (Homo sapiens, UniProt P53779). The experiment is described as follows: Competitive binding affinity to JNK3 (unknown origin) at 10 uM in presence of ATP relative to control. The method in brief:
as §2

Experiment [12] addresses Phosphorylase b kinase gamma catalytic chain, skeletal muscle/heart isoform (Homo sapiens) (UniProt Q16816). As to the kind of experiment: Competitive binding affinity to PHKG1 (unknown origin) at 10 uM in presence of ATP relative to control. The method in brief:
as §1

In experiment [13] the target is Fibroblast growth factor receptor 2 (Homo sapiens) (UniProt P21802). The experiment is described as follows: Competitive binding affinity to FGFR2 (unknown origin) at 10 uM in presence of ATP relative to control. The method in brief: as §3
For experiment [14], the target named is Tyrosine-protein kinase HCK (Homo sapiens) (UniProt P08631). The experiment is described as follows: Competitive binding affinity to HCK (unknown origin) at 10 uM in presence of ATP relative to control. The method in brief: as §3
In experiment [15] the target is Dual specificity protein kinase CLK2 (Homo sapiens) (UniProt P49760). The experiment is described as follows: Competitive binding affinity to CLK2 (unknown origin) at 10 uM in presence of ATP relative to control. The method in brief:
as §2

Mitogen-activated protein kinase 10, sequence (P53779 whole entry): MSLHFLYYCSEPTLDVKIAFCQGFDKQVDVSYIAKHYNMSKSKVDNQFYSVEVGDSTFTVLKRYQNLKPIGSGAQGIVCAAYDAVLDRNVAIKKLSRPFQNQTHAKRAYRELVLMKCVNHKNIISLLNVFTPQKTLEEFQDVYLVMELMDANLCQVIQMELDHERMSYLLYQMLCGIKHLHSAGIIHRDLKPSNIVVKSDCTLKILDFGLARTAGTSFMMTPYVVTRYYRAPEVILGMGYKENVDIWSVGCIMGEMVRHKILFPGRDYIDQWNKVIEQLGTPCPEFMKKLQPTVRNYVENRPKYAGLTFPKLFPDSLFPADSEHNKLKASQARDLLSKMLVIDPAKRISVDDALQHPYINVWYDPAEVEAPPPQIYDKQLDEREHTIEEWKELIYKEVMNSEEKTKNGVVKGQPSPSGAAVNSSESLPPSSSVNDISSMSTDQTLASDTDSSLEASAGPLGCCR
Dual specificity protein kinase CLK4 (Homo sapiens), sequence (Q9HAZ1 whole entry, looked up): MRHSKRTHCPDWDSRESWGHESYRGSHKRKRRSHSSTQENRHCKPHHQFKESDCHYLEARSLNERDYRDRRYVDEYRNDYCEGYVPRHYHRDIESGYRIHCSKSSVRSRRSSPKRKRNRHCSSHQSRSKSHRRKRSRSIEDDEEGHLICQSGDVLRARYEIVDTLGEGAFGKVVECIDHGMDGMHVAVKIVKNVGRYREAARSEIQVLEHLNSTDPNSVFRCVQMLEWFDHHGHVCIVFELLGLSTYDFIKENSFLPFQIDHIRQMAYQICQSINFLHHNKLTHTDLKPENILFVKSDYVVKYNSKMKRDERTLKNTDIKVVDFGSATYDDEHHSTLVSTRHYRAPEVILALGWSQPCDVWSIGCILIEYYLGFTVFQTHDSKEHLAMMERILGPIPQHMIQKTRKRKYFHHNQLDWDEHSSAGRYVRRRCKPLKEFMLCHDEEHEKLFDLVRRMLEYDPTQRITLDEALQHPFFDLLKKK
Receptor tyrosine-protein kinase erbB-2 (Homo sapiens), sequence (P04626 whole entry): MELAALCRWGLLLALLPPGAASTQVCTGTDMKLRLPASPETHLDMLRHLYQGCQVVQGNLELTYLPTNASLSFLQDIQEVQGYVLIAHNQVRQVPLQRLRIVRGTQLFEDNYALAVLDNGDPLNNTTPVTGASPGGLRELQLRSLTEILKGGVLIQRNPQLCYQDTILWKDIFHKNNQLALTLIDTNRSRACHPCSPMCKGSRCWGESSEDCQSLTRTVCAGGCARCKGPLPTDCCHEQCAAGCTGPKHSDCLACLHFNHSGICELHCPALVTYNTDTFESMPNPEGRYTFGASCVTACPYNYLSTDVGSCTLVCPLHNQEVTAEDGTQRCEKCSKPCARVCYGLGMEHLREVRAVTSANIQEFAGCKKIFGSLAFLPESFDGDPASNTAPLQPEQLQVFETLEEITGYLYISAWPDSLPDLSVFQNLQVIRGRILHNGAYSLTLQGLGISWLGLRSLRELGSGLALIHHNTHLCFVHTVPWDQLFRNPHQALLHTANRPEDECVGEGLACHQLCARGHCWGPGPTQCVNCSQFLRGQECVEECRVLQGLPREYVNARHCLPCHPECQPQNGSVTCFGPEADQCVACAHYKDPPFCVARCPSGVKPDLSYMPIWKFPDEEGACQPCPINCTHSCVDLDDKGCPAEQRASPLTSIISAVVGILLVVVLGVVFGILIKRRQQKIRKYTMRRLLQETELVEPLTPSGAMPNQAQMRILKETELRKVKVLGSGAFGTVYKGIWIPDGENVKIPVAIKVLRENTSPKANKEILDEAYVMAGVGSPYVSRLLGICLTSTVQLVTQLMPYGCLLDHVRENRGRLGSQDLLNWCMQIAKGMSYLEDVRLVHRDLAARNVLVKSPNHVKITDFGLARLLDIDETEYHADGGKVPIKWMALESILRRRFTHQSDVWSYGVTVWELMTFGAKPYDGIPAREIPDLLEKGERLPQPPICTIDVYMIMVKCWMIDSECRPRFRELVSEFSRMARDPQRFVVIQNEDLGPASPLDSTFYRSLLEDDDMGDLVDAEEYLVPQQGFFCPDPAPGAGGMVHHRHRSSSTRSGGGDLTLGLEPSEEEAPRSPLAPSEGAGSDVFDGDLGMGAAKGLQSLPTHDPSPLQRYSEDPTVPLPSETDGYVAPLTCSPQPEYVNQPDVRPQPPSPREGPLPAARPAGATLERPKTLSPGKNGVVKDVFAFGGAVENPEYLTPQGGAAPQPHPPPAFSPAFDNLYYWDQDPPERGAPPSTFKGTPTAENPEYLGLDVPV
Mitogen-activated protein kinase 11, sequence (Q15759 whole entry): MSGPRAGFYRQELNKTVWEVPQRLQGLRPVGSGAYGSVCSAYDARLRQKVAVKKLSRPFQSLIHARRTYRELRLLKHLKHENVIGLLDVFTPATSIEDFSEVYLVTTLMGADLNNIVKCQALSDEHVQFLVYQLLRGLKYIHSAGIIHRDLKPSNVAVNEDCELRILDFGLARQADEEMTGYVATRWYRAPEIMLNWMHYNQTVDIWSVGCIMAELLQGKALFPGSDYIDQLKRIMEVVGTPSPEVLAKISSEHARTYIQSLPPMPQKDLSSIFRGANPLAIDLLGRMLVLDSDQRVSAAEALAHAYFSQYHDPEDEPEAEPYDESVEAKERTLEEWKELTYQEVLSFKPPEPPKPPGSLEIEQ
Dual specificity protein kinase CLK2 (Homo sapiens), sequence (P49760 whole entry, looked up): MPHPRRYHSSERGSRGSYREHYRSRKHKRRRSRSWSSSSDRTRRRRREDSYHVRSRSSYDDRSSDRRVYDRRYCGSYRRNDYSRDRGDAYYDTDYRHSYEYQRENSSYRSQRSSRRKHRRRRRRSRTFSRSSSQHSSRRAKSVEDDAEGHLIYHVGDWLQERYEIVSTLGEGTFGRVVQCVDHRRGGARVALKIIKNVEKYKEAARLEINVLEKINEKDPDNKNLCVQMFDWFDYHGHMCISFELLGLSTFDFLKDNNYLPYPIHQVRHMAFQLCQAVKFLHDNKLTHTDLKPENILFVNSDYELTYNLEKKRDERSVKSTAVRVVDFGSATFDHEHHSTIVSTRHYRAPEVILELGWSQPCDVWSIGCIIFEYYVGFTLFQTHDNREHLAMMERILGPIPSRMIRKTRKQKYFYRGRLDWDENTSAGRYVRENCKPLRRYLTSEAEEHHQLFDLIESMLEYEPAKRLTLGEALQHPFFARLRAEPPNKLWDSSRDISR
Phosphorylase b kinase gamma catalytic chain, skeletal muscle/heart isoform (Homo sapiens), sequence (Q16816 whole entry, looked up, canonical isoform): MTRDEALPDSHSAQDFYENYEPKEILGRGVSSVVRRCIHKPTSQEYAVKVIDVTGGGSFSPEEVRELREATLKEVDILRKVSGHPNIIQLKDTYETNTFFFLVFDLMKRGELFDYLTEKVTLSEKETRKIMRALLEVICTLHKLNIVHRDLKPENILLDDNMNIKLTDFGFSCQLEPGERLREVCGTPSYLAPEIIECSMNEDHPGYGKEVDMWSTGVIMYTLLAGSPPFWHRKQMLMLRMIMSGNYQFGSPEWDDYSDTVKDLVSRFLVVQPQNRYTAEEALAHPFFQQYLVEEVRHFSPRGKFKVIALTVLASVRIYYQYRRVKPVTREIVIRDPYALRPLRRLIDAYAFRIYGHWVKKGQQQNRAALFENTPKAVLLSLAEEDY

With `O[C@H]1CC[C@H](Nc2nccc(-n3ccc4ccccc43)n2)CC1`, the inhibition (in general, the change of the read-out against control, counted positive when it falls) in [1] is less than 50%; in experiment [2] it was 67%; in experiment [3], less than 50%; in experiment [5], 95%; in experiment [6], less than 50%; in experiment [7], less than 50%. For the same compound, the inhibition in experiment [8] is less than 50%; in [9] it was less than 50%; in experiment [10], less than 50%; in experiment [11], 100%; in [12], less than 50%; in experiment [13], less than 50%. Also, the inhibition was less than 50% in experiment [14] and 97% in experiment [15]. The IC50 (usually the concentration that inhibits the measured activity by half) in experiment [4] was found to be 2 µM.
Regarding `O[C@H]1CC[C@H](Nc2nccc(-n3nnc4ccccc43)n2)CC1`, the inhibition is less than 50% in experiment [1]; 91% in [2]; less than 50% in experiment [3]; 98% in experiment [5]; less than 50% in [6]; 83% in experiment [7]. The inhibition was less than 50% in experiment [8]; less than 50% in experiment [9]; less than 50% in experiment [10]; 100% in experiment [11]; less than 50% in experiment [12]; less than 50% in experiment [13]. Also, the inhibition was less than 50% in experiment [14] and 99% in [15]. In addition, the IC50 in experiment [4] was determined as 0.79 µM.
Turning to `CS(=O)(=O)CCCOc1cccc2c1ccn2-c1ccnc(N[C@H]2CC[C@H](C(=O)N3CCC(O)CC3)CC2)n1`, the inhibition in experiment [1], in experiment [2], in [8] and in experiment [11] was greater than 85% throughout. Also, the IC50 in experiment [4] was determined as 1.1 µM.
For the compound `O=C([C@H]1CC[C@H](Nc2nccc(-n3nnc4ccccc43)n2)CC1)N1CCOCC1`, the inhibition in [1] is less than 50%; in experiment [2], 70%; in experiment [3], less than 50%; in experiment [5], 94%; in [6], 80%; in [7] it was less than 50%. For the same compound, the inhibition in experiment [8] was less than 50%; in [9], less than 50%; in experiment [10] it was less than 50%; in experiment [11] it was 100%; in [12], less than 50%; in experiment [13] it was less than 50%. Moreover, the figures for the inhibition in [14] and in [15] were less than 50% and 94%, respectively. Moreover, in experiment [4], the IC50 turned out to be 1.8 µM.
As for `O[C@H]1CC[C@H](Nc2nccc(-n3ncc4ccccc43)n2)CC1`, the inhibition in experiment [1] was less than 50%; in experiment [2] it was 90%; in [3], less than 50%; in [5] it was 99%; in experiment [6] it was less than 50%; in experiment [7], less than 50%. In addition, the inhibition is less than 50% in experiment [8]; less than 50% in experiment [9]; less than 50% in experiment [10]; 100% in experiment [11]; less than 50% in [12]; less than 50% in experiment [13]. The inhibition in experiment [14] is less than 50%; in [15], 99%. Also, the IC50 in experiment [4] was determined as 2.7 µM.
`O[C@H]1CC[C@H](Nc2nccc(-c3n[nH]c4ccccc34)n2)CC1`: the inhibition in [1] is less than 50%; in [2], 98%; in experiment [3], 99%; in experiment [5], 100%; in experiment [6] it was 92%; in experiment [7], 90%. The inhibition is less than 50% in [8]; 78% in [9]; less than 50% in experiment [10]; 100% in [11]; 77% in experiment [12]; less than 50% in experiment [13]. Besides, the inhibition amounted to 66% in [14] and 95% in experiment [15]. Also, in [4], the IC50 worked out at 2.3 µM.
Turning to `N[C@H]1CC[C@H](Nc2nccc(-n3nnc4ccccc43)n2)CC1`, the inhibition is less than 50% in experiment [1]; 95% in [2]; less than 50% in experiment [3]; 100% in [5]; less than 50% in experiment [6]; 100% in experiment [7]. Moreover, the inhibition in experiment [8] is less than 50%; in experiment [9] it was less than 50%; in [10], less than 50%; in experiment [11], 100%; in experiment [12], 93%; in [13], less than 50%. In addition, the inhibition in experiment [14] is 78%; in [15] it was 100%. The IC50 in experiment [4] was 0.54 µM.
